ChEMBL document CHEMBL1139832, “Selective angiotensin II AT(2) receptor agonists devoid of the imidazole ring system” (Bioorg Med Chem, 2007)
Activity calls are given as the source filed them. No cut-off for these calls is given here.

How the values were obtained:
[1] = Displacement of [125I]Ang 2 from AT2 receptor in pig uterus membranes; type: cell membranes, Sus scrofa, Membrane
Method in brief: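 Porcine uterine myometrial membranes (10 mg original tissue), with 1 µM losartan to block AT1, incubated with [125I]Ang II (0.03 nM) and varying test compound in Tris–HCl pH 7.4 buffer with NaCl, MgCl2, EDTA, bacitracin and BSA; 25 °C, 1.5 h. Filtered, gamma counted. Nonspecific binding with 1 µM Ang II. Ki via Cheng–Prusoff (Kd 0.73 nM), one-site fit; triplicate.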

[2] = molecular target: T1, Type-1 angiotensin II receptor A (Rattus norvegicus, UniProt P25095); test: Displacement of [125I]Ang 2 from AT1 receptor in rat liver membranes; type: cell membranes, Membrane
T1 sequence (P25095 whole entry): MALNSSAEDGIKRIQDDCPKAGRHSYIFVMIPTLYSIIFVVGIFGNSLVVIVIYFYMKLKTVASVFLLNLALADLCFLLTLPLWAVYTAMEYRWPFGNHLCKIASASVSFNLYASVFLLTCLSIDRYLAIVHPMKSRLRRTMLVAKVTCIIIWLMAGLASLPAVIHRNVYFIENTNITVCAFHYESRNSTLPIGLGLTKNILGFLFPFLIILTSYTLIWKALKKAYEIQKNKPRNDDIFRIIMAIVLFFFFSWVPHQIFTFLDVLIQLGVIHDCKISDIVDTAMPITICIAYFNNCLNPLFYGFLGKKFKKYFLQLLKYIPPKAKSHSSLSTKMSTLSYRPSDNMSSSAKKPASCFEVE
Method in brief: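 Rat liver membranes (5 mg original tissue) incubated with [125I]Ang II (0.03 nM) and varying test compound in 50 mM Tris–HCl pH 7.4, 100 mM NaCl, 10 mM MgCl2, 1 mM EDTA, 0.025% bacitracin, 0.2% BSA; 25 °C for 2 h. Filtered onto polyethylamine-soaked GF/B filters, gamma counting. Nonspecific binding with 1 µM Ang II; triplicate.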

NG108-15 [3] = test: Induction of neurite outgrowth in NG108-15 cells at 1 nM after 3 days; type: functional, cell-based
Method in brief: (§1)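 NG108-15 neuroblastoma×glioma cells (AT2 only; DMEM, 10% FBS, HAT) plated at 3.6·10⁴ cells/35 mm dish, then treated daily for 3 days, alone or with PD 123,319 added 30 min beforehand. Examined by phase-contrast microscopy.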

NG108-15 [4] = test: Induction of neurite outgrowth in NG108-15 cells at 0.1 uM after 3 days; type: functional, cell-based; method in brief: as §1

SMILES | Ki [1] | Ki [2] | Activity (NG108-15 [3]) | Activity (NG108-15 [4])
CCCCOC(=O)NS(=O)(=O)c1sc(CC(C)C)cc1-c1csc(CN(C)C(C)=O)c1 | > 10000 nM | > 10000 nM |  | 
CCCCOC(=O)NS(=O)(=O)c1sc(CC(C)C)cc1-c1ccc(CN(CC)C(=O)c2cccs2)cc1 | 138 nM | > 10000 nM |  | 
CCCCOC(=O)NS(=O)(=O)c1sc(CC(C)C)cc1-c1ccc(CC(=O)N2CCSC2)cc1 | 133 nM | > 10000 nM |  | 
CCCCOC(=O)NS(=O)(=O)c1sc(CC(C)C)cc1-c1ccc(CN(C(C)=O)c2ccc(C)cc2)cc1 | 60 nM | > 10000 nM |  | 
CCCCOC(=O)NS(=O)(=O)c1sc(CC(C)C)cc1-c1ccc(CN(Cc2ccccc2)C(C)=O)cc1 | 200 nM | > 10000 nM |  | 
CCCCOC(=O)NS(=O)(=O)c1sc(CC(C)C)cc1-c1ccc(CC(=O)N(Cc2ccccc2)Cc2ccccc2)cc1 | 185 nM | > 10000 nM |  | 
CCCCOC(=O)NS(=O)(=O)c1sc(CC(C)C)cc1-c1ccc(CC(=O)NC)cc1 | 80 nM | > 10000 nM |  | 
CCCCOC(=O)NS(=O)(=O)c1sc(CC(C)C)cc1-c1ccc(CN(C)C(C)=O)cn1 | > 10000 nM | > 10000 nM |  | 
CCCCOC(=O)NS(=O)(=O)c1sc(CC(C)C)cc1-c1ccc(CN(C(=O)c2ccccc2)c2ccc(C)cc2)cc1 | 46 nM | > 10000 nM |  | 
CCCCOC(=O)NS(=O)(=O)c1sc(CC(C)C)cc1-c1ccc(CC(=O)Nc2ccc(C)cc2)cc1 | 58 nM | > 10000 nM |  | 
CCCCOC(=O)NS(=O)(=O)c1sc(CC(C)C)cc1-c1ccc(CC(=O)N(C)CCCC)cc1 | 367 nM | > 10000 nM |  | 
CCCCOC(=O)NS(=O)(=O)c1sc(CC(C)C)cc1-c1ccc(CN(C)CC#N)cc1 | > 10000 nM | > 10000 nM |  | 
CCCCOC(=O)NS(=O)(=O)c1sc(CC(C)C)cc1-c1ccc(CC(=O)N(c2ccccc2)c2ccccc2)cc1 | 219 nM | > 10000 nM |  | 
CCCCCCNC(=O)Cc1ccc(-c2cc(CC(C)C)sc2S(=O)(=O)NC(=O)OCCCC)cc1 | 158 nM | > 10000 nM |  | 
CCCCOC(=O)NS(=O)(=O)c1sc(CC(C)C)cc1-c1ccc(CN(Cc2ccccc2)C(=O)CCCC)cc1 | 84 nM | > 10000 nM |  | 
CCCCOC(=O)NS(=O)(=O)c1sc(CC(C)C)cc1-c1ccc(CN(Cc2cccnc2)C(C)=O)cc1 | 59 nM | > 10000 nM |  | 
CCCCOC(=O)NS(=O)(=O)c1sc(CC(C)C)cc1-c1ccc(CC(=O)N(CC)Cc2ccccc2)cc1 | 322 nM | > 10000 nM |  | 
CCCCOC(=O)NS(=O)(=O)c1sc(CC(C)C)cc1-c1ccc(CC(=O)NCc2ccccc2)cc1 | 221 nM | > 10000 nM |  | 
CCCCOC(=O)NS(=O)(=O)c1sc(CC(C)C)cc1-c1ccc(CN(Cc2cccnc2)C(=O)c2ccccc2)cc1 | 404 nM | > 10000 nM |  | 
CCCCOC(=O)NS(=O)(=O)c1sc(CC(C)C)cc1-c1ccc(CN(C)C(C)=O)o1 | 9.1 nM | > 10000 nM | Active | 
CCCCOC(=O)NS(=O)(=O)c1sc(CC(C)C)cc1-c1ccc(CC(=O)N2CCOCC2)cc1 | 124 nM | > 10000 nM |  | 

More lines, main results first:

Ki [1] | Ki [2] | SMILES | Activity (NG108-15 [3]) | Activity (NG108-15 [4])
12 nM | > 10000 nM | CCCCOC(=O)NS(=O)(=O)c1sc(CC(C)C)cc1-c1ccc(CN(C)C(=O)CCCC)cc1 |  | 
9.7 nM | > 10000 nM | CCCCOC(=O)NS(=O)(=O)c1sc(CC(C)C)cc1-c1ccc(CN(C)C(=O)OCC)cc1 |  | 
32 nM | > 10000 nM | CCCCOC(=O)NS(=O)(=O)c1sc(CC(C)C)cc1-c1ccc(CN(C)S(C)(=O)=O)cc1 |  | 
8.8 nM | > 10000 nM | CCCCOC(=O)NS(=O)(=O)c1sc(CC(C)C)cc1-c1ccc(CN(C)C(C)=O)cc1 | Active | 
3.1 nM | > 10000 nM | CCCCOC(=O)NS(=O)(=O)c1sc(CC(C)C)cc1-c1ccc(CN(C)C=O)cc1 |  | 
126 nM | > 10000 nM | CCCCOC(=O)NS(=O)(=O)c1sc(CC(C)C)cc1-c1ccc(CN(CC)C(C)=O)cc1 |  | 
7 nM | > 10000 nM | CCCCOC(=O)NS(=O)(=O)c1sc(CC(C)C)cc1-c1ccc(CC(=O)N(C)C)cc1 |  | Active
2.8 nM | > 10000 nM | CCCCOC(=O)NS(=O)(=O)c1sc(CC(C)C)cc1-c1ccc(CN(C)OC)cc1 | Active | 
5.8 nM | > 10000 nM | CCCCOC(=O)NS(=O)(=O)c1sc(CC(C)C)cc1-c1ccc(CNC(C)=O)cc1 |  | 
51 nM | > 10000 nM | CCCCOC(=O)NS(=O)(=O)c1sc(CC(C)C)cc1-c1ccc(CC(N)=O)cc1 |  | 
> 10000 nM | > 10000 nM | CCCCOC(=O)NS(=O)(=O)c1sc(CC(C)C)cc1-c1ccc(CN(C)C)cc1 |  | 
